ChEMBL document CHEMBL4118165, “Synthesis and kinetic evaluation of ethyl acrylate and vinyl sulfone derived inhibitors for human cysteine cathepsins” (Bioorg Med Chem Lett, 2018)

Experiments:
[1] = molecular target: Procathepsin L (Homo sapiens) (UniProt P07711); experiment: Irreversible inhibition of human cathepsin L using Z-Phe-Arg-pNA as substrate assessed as ratio of Kinac/Ki after 10 to 80 mins by photometric analysis
[2] = molecular target: T1, Cathepsin K (Homo sapiens) (UniProt P43235); experiment: Irreversible inhibition of human cathepsin K using Z-Leu-Arg-AMC as substrate by fluorimetric analysis; details: TDE = time-dependent effect
T1 sequence (whole entry): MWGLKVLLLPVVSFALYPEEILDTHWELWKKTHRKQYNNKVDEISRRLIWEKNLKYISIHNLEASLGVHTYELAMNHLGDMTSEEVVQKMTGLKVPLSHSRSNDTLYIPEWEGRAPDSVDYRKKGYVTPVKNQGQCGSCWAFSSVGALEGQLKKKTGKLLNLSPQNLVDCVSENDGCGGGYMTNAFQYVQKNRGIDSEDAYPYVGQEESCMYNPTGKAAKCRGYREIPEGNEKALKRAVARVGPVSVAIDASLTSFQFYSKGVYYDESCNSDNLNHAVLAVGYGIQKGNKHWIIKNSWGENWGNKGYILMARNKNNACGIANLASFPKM

[3] = molecular target: Cathepsin S (Homo sapiens) (UniProt P25774); experiment: Irreversible inhibition of human cathepsin S using Z-Phe-Arg-AMC as substrate assessed as ratio of Kinac/Ki after 10 to 80 mins by fluorimetric analysis
[4] = molecular target: T1, Cathepsin K (Homo sapiens); experiment: Irreversible inhibition of human cathepsin K using Z-Leu-Arg-AMC as substrate assessed as ratio of Kinac/Ki after 10 to 80 mins by fluorimetric analysis
[5] = molecular target: Cathepsin S (Homo sapiens) (UniProt P25774); experiment: Irreversible inhibition of human cathepsin S using Z-Phe-Arg-AMC as substrate by fluorimetric analysis; details: TDE = time-dependent effect
Method in brief: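 Human cathepsin S monitored fluorimetrically (ex 360, em 440 nm) at 25 °C, pH 6.0. […] Progress curves were fitted non-linearly for kobs, and kinac/Ki was calculated including the [S]/Km competition term.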

[6] = molecular target: Cathepsin B (Homo sapiens) (UniProt P07858); experiment: Irreversible inhibition of human cathepsin B using Z-Arg-Arg-pNA as substrate assessed as ratio of Kinac/Ki after 10 to 80 mins by photometric analysis
[7] = molecular target: Procathepsin L (Homo sapiens) (UniProt P07711); experiment: Irreversible inhibition of human cathepsin L using Z-Phe-Arg-pNA as substrate by photometric analysis; details: TDE = time-dependent effect
[8] = molecular target: Cathepsin B (Homo sapiens) (UniProt P07858); experiment: Irreversible inhibition of human cathepsin B using Z-Arg-Arg-pNA as substrate by photometric analysis; details: TDE = time-dependent effect
Method in brief: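 Human cathepsin B assayed photometrically at 405 nm, 37 °C, pH 6.0. […] Progress curves were fitted by non-linear regression to get kobs, and kinac/Ki was derived with correction for substrate competition ([S]/Km).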

Chain of Procathepsin L (Homo sapiens) (P07711 114-333 limits assumed): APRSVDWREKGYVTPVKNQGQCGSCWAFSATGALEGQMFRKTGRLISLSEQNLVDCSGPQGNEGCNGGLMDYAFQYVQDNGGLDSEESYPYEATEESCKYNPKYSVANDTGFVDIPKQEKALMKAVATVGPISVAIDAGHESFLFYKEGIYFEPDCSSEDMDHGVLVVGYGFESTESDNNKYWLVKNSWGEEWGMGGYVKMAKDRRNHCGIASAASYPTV
Chain of Cathepsin S (Homo sapiens) (P25774 115-331 limits assumed): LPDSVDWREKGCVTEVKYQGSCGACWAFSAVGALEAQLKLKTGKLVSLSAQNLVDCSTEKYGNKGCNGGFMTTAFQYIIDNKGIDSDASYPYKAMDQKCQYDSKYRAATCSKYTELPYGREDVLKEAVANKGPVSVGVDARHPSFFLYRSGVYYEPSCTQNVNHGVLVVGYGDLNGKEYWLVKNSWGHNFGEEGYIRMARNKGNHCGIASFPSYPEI

Row | Compound | Ratio [1] | inhibition [2] | Ratio [3] | Ratio [4] | inhibition [5] | Ratio [6] | inhibition [7] | inhibition [8]
1 | CCOC(=O)/C=C/CNC(=O)[C@H](Cc1ccccc1)NC(=O)OC(C)(C)C | 1120 M⁻¹ s⁻¹ | Tde | 525 M⁻¹ s⁻¹ | 752 M⁻¹ s⁻¹ | Tde | 3660 M⁻¹ s⁻¹ | Tde | Tde
2 | CCOC(=O)/C=C/CNC(=O)[C@H](CC(C)C)NC(=O)OC(C)(C)C | 1280 M⁻¹ s⁻¹ | Tde | 6600 M⁻¹ s⁻¹ | 11600 M⁻¹ s⁻¹ | Tde | 3090 M⁻¹ s⁻¹ | Tde | Tde
3 | CC(C)(C)OC(=O)N[C@@H](Cc1ccccc1)C(=O)NC/C=C/S(=O)(=O)c1ccccc1 | 5880 M⁻¹ s⁻¹ | Tde | 7960 M⁻¹ s⁻¹ | 1320 M⁻¹ s⁻¹ | Tde | 378 M⁻¹ s⁻¹ | Tde | Tde
4 | CCOC(=O)/C=C/CNC(=O)[C@H](CC(C)C)NC(=O)CCNC(=O)OC(C)(C)C | 554 M⁻¹ s⁻¹ | Tde | 2590 M⁻¹ s⁻¹ | 2890 M⁻¹ s⁻¹ | Tde | 248 M⁻¹ s⁻¹ | Tde | Tde
5 | CCOC(=O)/C=C/CNC(=O)[C@H](Cc1ccccc1)NC(=O)CCNC(=O)OC(C)(C)C | 3540 M⁻¹ s⁻¹ | Tde | 879 M⁻¹ s⁻¹ | 759 M⁻¹ s⁻¹ | Tde | 2660 M⁻¹ s⁻¹ | Tde | Tde

More lines, now with the values ahead:

Row | Ratio [1] | inhibition [2] | Ratio [3] | Ratio [4] | inhibition [5] | Ratio [6] | inhibition [7] | inhibition [8] | Compound
6 | 3310 M⁻¹ s⁻¹ | Tde | 11900 M⁻¹ s⁻¹ | 25.5 M⁻¹ s⁻¹ | Tde | 150 M⁻¹ s⁻¹ | Tde | Tde | CC(C)C[C@H](NC(=O)COCCOCCNC(=O)OC(C)(C)C)C(=O)NC/C=C/S(=O)(=O)c1ccccc1
7 | 12800 M⁻¹ s⁻¹ | Tde | 13100 M⁻¹ s⁻¹ | 2230 M⁻¹ s⁻¹ | Tde | 214 M⁻¹ s⁻¹ | Tde | Tde | CC(C)(C)OC(=O)NCCC(=O)N[C@@H](Cc1ccccc1)C(=O)NC/C=C/S(=O)(=O)c1ccccc1
8 | 652 M⁻¹ s⁻¹ | Tde | 557 M⁻¹ s⁻¹ | 297 M⁻¹ s⁻¹ | Tde | 348 M⁻¹ s⁻¹ | Tde | Tde | CCOC(=O)/C=C/CNC(=O)[C@H](Cc1ccccc1)NC(=O)COCCOCCNC(=O)OC(C)(C)C
9 | 671 M⁻¹ s⁻¹ | Tde | 30600 M⁻¹ s⁻¹ | 12500 M⁻¹ s⁻¹ | Tde | 58.3 M⁻¹ s⁻¹ | Tde | Tde | CC(C)C[C@H](NC(=O)CCNC(=O)OC(C)(C)C)C(=O)NC/C=C/S(=O)(=O)c1ccccc1
10 | 879 M⁻¹ s⁻¹ | Tde | 28400 M⁻¹ s⁻¹ | 18300 M⁻¹ s⁻¹ | Tde | 85.1 M⁻¹ s⁻¹ | Tde | Tde | CC(C)C[C@H](NC(=O)OC(C)(C)C)C(=O)NC/C=C/S(=O)(=O)c1ccccc1
